High-throughput results: PubChem, several laboratories
PolyA inh – yeast polyadenylation inhibition; activity score, % at 12 µM; 300,000 compounds, 0.02% hits; AID 1875; S. cerevisiae SKY197-pL101 polyadenylation reporter, beta-gal luminescence; efflux-impaired pdr1/pdr3 knockout yeast; score 100 = 6 SD above DMSO;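 active = lowest replicate activity score at least 50, where 100 means six control SD above control mean; inconclusive = lowest score under 50 but half or more replicates reach 50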;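 note: yeast exposed to compound for 9 h at 30 °C; higher score means more reporter readthrough which indicates perturbed polyadenylation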
Arrestin-AP2 inh – inhibitors of human beta-arrestin and AP2 interaction; 340,000 compounds, 0.31% hits; inhibition, % at 10 µM; FITC-arrestin peptide / GST-AP2 beads, flow cytometry; AP2 beta2 appendage carries R879A mutation;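 active = inhibition above a set limit, near 3 SD of compounds lacking own fluorescence, cut at about 54% in these data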
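Measured by: flow cytometry, FL1 (488/535 nm); Material: AP2 appendage R879A on GSH beads; Evaluation: percent response; Timing: pre-incubation 12 min, peptide binding 1 h, room temperature; Also added: 50 nM FITC-arrestin peptide; Medium: PBS with 0.05% Tween 20 and 0.1% BSA.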
DSG3 Ab inh – inhibitors of pemphigus antibody binding to human desmoglein-3. DSG3-coupled beads, scFv-anti-DSG3-GFP binding, flow cytometry; active compounds read low. P32926. 310,000 compounds, 0.48% hits. AID 588358. binding (percent of control), % at 10 µM;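 active = binding more than 3 SD below its plate's average and above zero; inconclusive = below that plate limit but binding exactly zero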;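 note: hits lower antibody fragment binding to DSG3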
ALR H2O2 inh – inhibitors of human sulfhydryl oxidase ALR; P55789; purified ALR, DTT oxidation, H2O2 HRP-luminol luminescence; inhibition, % (test concentration not listed); 290,000 compounds, 3.8% hits; AID 485317;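 active = mean replicate inhibition above about 79%, with every replicate also reaching it, limit read from the data; inconclusive = only one of the two criteria met; inactive = mean below limit and not every replicate reaching it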
Target sequence (P55789 whole entry, looked up): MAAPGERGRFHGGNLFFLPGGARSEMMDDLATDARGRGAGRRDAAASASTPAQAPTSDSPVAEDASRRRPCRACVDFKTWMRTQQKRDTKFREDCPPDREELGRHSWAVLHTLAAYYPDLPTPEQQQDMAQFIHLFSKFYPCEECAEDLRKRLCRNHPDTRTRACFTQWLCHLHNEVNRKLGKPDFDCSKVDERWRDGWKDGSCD
NALP1 inh – inhibitors of NALP1 inflammasome in yeast | 280,000 compounds, 0.61% hits | inhibition, % at 10 µM | S. cerevisiae NALP1/ASC/caspase-1 growth, X-gal OD620, 72 h | AID 2071; in the data active = inhibition mostly above about 24%, no sharp cut-off; inactive = mostly below about 32%
NALP3 yeast inh – NALP3 inhibition in yeast. 330,000 compounds, 0.39% hits. inhibition, % at 10 µM. Yeast reconstituted NLRP3/ASC/caspase-1, beta-gal luminescence, 24 h;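 active = inhibition of 50% or more; inactive = inhibition below 50%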
Hits are given with their value; i = inactive; ? = inconclusive; nt = not tested or not shown. Shown are actives, neighbours in structure and some others; about 4.6% of the full set was active somewhere.

SMILES | PolyA inh | Arrestin-AP2 inh | DSG3 Ab inh | ALR H2O2 inh | NALP1 inh | NALP3 yeast inh
Cc1cccc(N2C(=O)C(O)=C(C(=O)c3cccs3)C2c2ccc(Cl)cc2)n1 (stereo unspecified) | i | i | i | i | i | i
S=C(NCc1ccco1)N/N=C/c1ccc(Cl)cc1 | i | i | i | nt | i | nt
CC(C)c1ccc(NC2CCCN(C(=O)c3cnc4ccccn4c3=O)C2)cc1 (stereo unspecified) | i | i | i | 94.5 | i | i
CCS(=O)(=O)Nc1c(C(=O)O)[nH]c2ccccc12 | i | i | i | 98.7 | i | i
Cc1ccc2nc(/C(C#N)=C/c3ccc(O)c(O)c3)[nH]c2c1 | i | i | i | 89 | nt | i
CC(C)(C)NC(=O)NC(=O)CN1CCCc2ccccc21 | nt | i | nt | 96 | i | i
CCCOc1ccc(Cn2c(C)nc([N+](=O)[O-])c2SCC(O)COC)cc1[N+](=O)[O-] (stereo unspecified) | i | i | i | 99.0 | i | i
Cc1onc(-c2ccccc2Cl)c1C(=O)NCc1nnnn1-c1ccc(F)cc1 | i | i | i | i | nt | i
c1ccc2[nH]c(C3CC3)nc2c1 | i | i | i | i | i | i
O=C(NCc1ccc(Cl)cc1)C1CCCN(S(=O)(=O)c2cnc[nH]2)C1 (stereo unspecified) | i | i | i | 94 | i | i
COc1ccc(CCNC(=O)CS(=O)(=O)Cc2nc(-c3ccccc3Cl)oc2C)cc1OC | i | i | i | i | i | i
CCOc1ccccc1NC(=O)c1ccc(S(=O)(=O)N(C)c2ccccc2)cc1 | nt | i | i | i | nt | i
CCOc1cc(-c2cc(-c3ccccc3)nc(N)c2C#N)ccc1O | i | i | i | 95 | i | i
O=C(CSc1nnc(CNC(=O)c2c(F)cccc2Cl)o1)Nc1ccccc1 | i | i | i | i | i | i
COc1cccc(C(=O)NN2CC(O)=C(c3nc4ccccc4s3)C2=N)c1 | i | i | i | i | i | i
O=C(CSc1ncnc2ccccc12)Nc1cccc(S(=O)(=O)N2CCCC2)c1 | i | i | nt | 99.3 | i | i
Cc1cc(C(=O)OC(C)C(=O)NC2CCCCC2C)c2ccccc2n1 (stereo unspecified) | nt | nt | i | nt | nt | nt
COc1cccc(CNC(=O)CN(C)S(=O)(=O)c2ccc3c(c2)n(C)c(=O)c(=O)n3C)c1 | i | i | i | i | i | i
COc1cc(CNc2ccc3c(c2)OCCO3)ccc1OCC(N)=O | i | i | i | 99 | i | i
Cc1ccc(S(=O)(=O)N2C[C@H]3N(C(=O)OC(C)C)N(C(=O)OC(C)C)C[C@H](OC(=O)Nc4c(C)noc4C)[C@@]3(O)C2)cc1 | nt | nt | i | nt | nt | nt
COC(=O)Nc1ccc(NC(C)=O)cc1 | i | i | i | i | i | i
NC(=O)C1CCN(c2oc(-c3ccccc3)nc2S(=O)(=O)c2ccc(Br)cc2)CC1 | i | i | ? | i | i | i
Cc1c(Cl)cccc1-c1ccc(CNCc2ccccn2)o1 | i | i | i | nt | i | i
Cc1ccc(NC(=O)NNC(=O)c2ccc3c(c2)NC(=O)C(C)(C)O3)cc1 | i | i | i | nt | i | i
COc1cccc(NC(=O)C2CCN(C(=O)[C@@H]3Cc4ccccc4CN3)CC2)c1 | i | i | i | i | i | i
SMILES | PolyA inh | Arrestin-AP2 inh | DSG3 Ab inh | ALR H2O2 inh | NALP1 inh | NALP3 yeast inh
COc1ccc(S(=O)(=O)NCc2ccccn2)cc1 | i | i | i | nt | i | i
Cc1cccc(NC(=O)C2CCCN2C(=O)Oc2ccccc2)c1 (stereo unspecified) | i | i | i | i | 45 | i
CCc1ccc(Cn2ncc3c(C(=O)O)cc(C)nc32)cc1 | nt | i | i | nt | nt | nt
Cn1c(N)c(C(C[N+](=O)[O-])c2c(F)cccc2Cl)c(=O)n(C)c1=O (stereo unspecified) | i | i | i | nt | 44.5 | i
CC(=O)Nc1ccc2c(c1)Cc1cc(N3C(=O)C=CC3=O)ccc1-2 | nt | i | i | nt | nt | nt
CN(C)c1ccc(NC(=O)CC2NCCNC2=O)cc1 (stereo unspecified) | i | i | i | 99 | i | i
Cc1ccc2nc(C)cc(Nc3ccc4c(c3)OCCO4)c2c1 | i | i | i | i | 33 | i
CN(CC(=O)Nc1ccc(Cl)cc1)C(=O)CNC(=O)c1ccc(Br)o1 | i | i | i | nt | nt | i
Cc1ccc(NC(=S)N2CCOCC2)cc1 | i | i | i | i | i | i
Oc1c(Cl)cc(Cl)cc1C=Nc1ccc(N2CCOCC2)cc1 | i | i | i | i | i | i
O=C(CN1CCOc2ccccc21)NC1CC1 | i | i | i | 87 | nt | i
COC1OCC(O)C(NC(=O)N(C)N=O)C1O (stereo unspecified) | nt | nt | i | nt | nt | nt
CCCCC(NC(=O)Cc1c(C)c2cc3c(-c4ccccc4)coc3c(C)c2oc1=O)C(=O)O (stereo unspecified) | i | i | i | 98 | i | i
COc1cccc(CC(=O)Nc2ccccc2N2CCCC2)c1 | i | i | i | 98.0 | i | i
CCC(c1nnnn1Cc1ccc2c(c1)OCO2)N1CCN(c2ccc(OC)cc2)CC1 (stereo unspecified) | i | i | i | 88 | i | i
Oc1ccc(C=Nc2ccc(N3CCOCC3)cc2)c(O)c1 | i | i | nt | 99 | i | i
O=C(CCl)N(c1ccc(Cl)cc1)c1c[nH]c2ccccc12 | i | i | i | 98 | i | i
CC(C)NC(=S)N/N=C/c1ccc(N2CCOCC2)cc1 | i | i | i | 99 | i | i
COc1ccc(NC(=O)CSc2nc(N)c(C(=O)Nc3ccc(N(C)C)cc3)s2)cc1 | i | i | i | 99 | i | i
CC(=O)N1CCN=C1SCc1ccccc1F | i | i | i | 99.0 | i | i
COc1ccc(NCc2ccc3c(c2)OCO3)cc1Cl | i | i | i | 97 | i | i
CCCCCCSc1ccc([C@@H]2[C@H]3C(=O)N(C)C(=O)[C@H]3[C@]3(C(=O)OC)CCCCN23)cc1OC | nt | i | i | i | nt | i
